Compound activity: PubChem, several laboratories
Sampled rows, rich in hits. Any-hit rate of the full collection: about 3.9%.
Gli-Sufu antag – Gli-Sufu pathway antagonists, primary screen, luciferase luminescence, Sufu-KO-LIGHT cells, uHTS | Sufu-KO-LIGHT fibroblasts, Gli luciferase reporter luminescence | inhibition, % at 5 µM | hit rate 0.74% among 340,000;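 active = inhibition above about 55%, limit read from the data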;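 note: 0% = DMSO-treated cells and 100% = wells with medium but no cells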
697 NFkB inh – inhibitors of PMA/ionomycin-induced NF-kB reporter, 697 cells, primary screen, B-cell NF-kB inhibitor project, cell-based, luminescence, uHTS. AID 435022, 2010. 697 B-cell NF-kB luciferase reporter, 16 h. hit rate 0.33% among 330,000. inhibition, % at 4 µM; in the data active = inhibition above about 35%
Jurkat NFkB inh – inhibitors of induced NF-kB luciferase reporter, primary screen, TCR NF-kB activation inhibitor project, cell-based, luminescence, uHTS. Jurkat, PMA/ionomycin-induced NF-kB luciferase reporter. inhibition, % at 4 µM. hit rate 0.53% among 330,000; in the data active = inhibition above about 50%
XBP1 UPR activ – activators of adaptive XBP1 UPR arm, primary screen, cell-based, CHO-XBP1 luciferase reporter, luminescence, uHTS; IRE1-XBP1 UPR activation; percent of tunicamycin response, DMSO as zero; activation, % at 20 µM; hit rate 0.33% among 330,000;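 active = versus positive control, 20 µM dose yields 30% or more activation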;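 note: 100% = tunicamycin at 10 µg/mL and 0% = DMSO only wells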
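Material: IRE1-XBP1 luciferase reporter CHO line / Quantity: one thousand reporter cells per well / Buffer or medium: F12 with 10% serum / Compound: 20 µM single concentration, DMSO 1% / Times: 6 h treatment, 37 °C / Detection: Steady-Glo luciferase glow luminescence, 10 min after reagent addition / Benchmarks: tunicamycin high, DMSO low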
CHOP UPR activ – activators of apoptotic CHOP UPR arm, primary screen, cell-based, CHO-CHOP luciferase reporter, luminescence, uHTS; hit rate 0.34% among 330,000; UPR activation; percent of tunicamycin response over DMSO baseline; AID 449763, 2010; activation, % at 10 µM;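 active = at 10 µM dose, activation of 40% or more, normalized to positive control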;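 note: 100% = tunicamycin at 10 µg/mL and 0% = DMSO alone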
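System: CHO-CHOP luciferase reporter cell line | Buffer or medium: F12 medium containing 10% fetal bovine serum | Doses: One dose, 10 µM in 0.5% DMSO | Times: 6 h compound exposure at 37 °C after overnight seeding | Signal: Luciferase luminescence | Read-out: % activation vs tunicamycin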
CHOP inh – inhibitors of CHOP promoter induction, primary screen, cell-based, unfolded protein response, luciferase reporter | hit rate 3.8% among 220,000 | inhibition, % at 10 µM | AID 2732, 2010 | CHO-K1 CHOP-promoter luciferase, tunicamycin-induced, 15-18 h;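 active = compounds that reduced the stress-induced luciferase reporter signal by more than about 70% of percent inhibition, limit read from the data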;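 note: 0% = tunicamycin plus vehicle and 100% = wells without tunicamycin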
* hit, by the source's call; nt = not tested or not shown.

SMILES	Gli-Sufu antag	697 NFkB inh	Jurkat NFkB inh	XBP1 UPR activ	CHOP UPR activ	CHOP inh
O=C1OC(N2C(=O)CC[C@H]2C(=O)Nc2ccc3c(c2)OCO3)c2ccccc21 (some centres undefined)	-5	-3	-7	-1	-1	nt
CCOC(=O)N1CCN(C(=O)C2CC(=O)N(c3ccc(C)cc3)C2)CC1 (centres undefined)	-4	-11	15	-2	3	nt
Cc1cccc(COCC(CC(C)C)N2CCN(C(=O)c3ccc(C(C)(C)C)cc3)CCC2=O)c1 (centres undefined)	11	19	25	2	2	71*
CC(=O)Nc1ccc(NC(=O)C/C(C)=N/NC(=O)C(=O)Nc2ccc(C)c(Cl)c2)cc1	7	-2	-10	-5	2	87*
Cc1cccc(NC(=O)c2nc[nH]c2C(=O)Nc2cccc(C)c2)c1	5	3	4	3	1	87*
Oc1ccc(-c2csc(Nc3ncccn3)n2)c(O)c1	-78	-82	-68	-3	4	94*
Cc1ccc(-n2nnnc2C(Cl)c2nnnn2-c2ccc(C)cc2)cc1	-1	nt	nt	nt	nt	91*
O=c1cc2c(nn1Cc1ccc(Cl)cc1)-c1ccccc1CC2	-12	24	9	-3	0	88*
Nc1ccc(OC(=O)Nc2ccc(O)cc2)cc1	16	15	10	-9	-5	82*
COc1cc(/C=c2\s/c(=C(/C#N)C(=O)N3CCCC3)n(-c3ccccc3)c2=O)ccc1O	4	30	14	7	7	95*
O=C(Nc1cccc(Cl)c1)c1ccc(OC(=S)N2CCOCC2)cc1	-49	-84	-82	6	6	31
O=C(COC(=O)c1ccccc1)Nc1cccc(S(=O)(=O)N2CCCCC2)c1	-5	11	14	-2	0	nt
COc1cc(/C=C/c2cc(OC(C)=O)c3ccccc3n2)c(OC(C)=O)c([N+](=O)[O-])c1	12	10	10	0	-4	87*
CC(Nc1cc(N2CCOCC2)ccc1[N+](=O)[O-])c1ccccc1 (centres undefined)	9	-9	0	2	-2	73*
O=C1NC(=S)N(C(=O)c2ccc(F)cc2)/C1=C/c1ccccc1	4	-39	-7	0	3	67
CCOC(=O)c1c(NC(=O)CN2C(=O)NC3(CCC(C)CC3)C2=O)sc(C)c1-c1ccc(C)cc1 (centres undefined)	nt	6	-11	8	3	82*
O=C(NCCc1ccc(F)cc1)c1cc([N+](=O)[O-])ccc1N1CCOCC1	0	5	6	4	0	nt
COc1cc(NC(=O)c2cc(C(C)C)on2)c(OC)cc1Cl	8	13	3	-3	0	45
COc1ccccc1Nc1ccc2c(O)cc(S(=O)(=O)O)cc2c1	-10	nt	nt	nt	nt	nt
C=CCn1c(SCC(=O)Nc2sccc2C(N)=O)nc2ccccc2c1=O	12	-5	17	3	0	51
CCOC(=O)c1ccc(NC(=O)c2ccccc2[N+](=O)[O-])cc1	-27	-42	-39	-2	6	-13
Cc1ccc(SCC(=O)NC(=O)NCc2ccccc2)c(C)c1	2	11	-7	0	-1	81*
CCc1ccc(NC(=O)NCC2CCN(Cc3cccc(Cl)c3)CC2)cc1	-2	0	2	-4	0	nt
COc1cccc(N2CCN(C3CC(=O)N(c4ccc(F)c(Cl)c4)C3=O)CC2)c1 (centres undefined)	-3	11	-7	-1	-2	71*
CC(=O)Nc1ccc(NC2=CC(=O)c3ccccc3C2=O)cc1	-2	-47	-22	0	6	nt
SMILES	Gli-Sufu antag	697 NFkB inh	Jurkat NFkB inh	XBP1 UPR activ	CHOP UPR activ	CHOP inh
Cc1c(Cl)cccc1N=C1SCCN1C(=O)CN1C(=O)NC2(CCCC2)C1=O	0	15	-7	2	3	nt
CC(=O)NCCc1nc2cc(NC(=O)c3cccc([N+](=O)[O-])c3)ccc2n1C	9	-22	-66	-2	3	nt
CN1CCc2c(C#N)c(N3CCCCC3)nc(NCc3ccccc3)c2C1	13	-23	-5	0	0	84*
Cn1ccc(NS(=O)(=O)c2cc(Br)ccc2Br)n1	3	-4	3	-2	0	nt
Cc1onc(-c2ccccc2Cl)c1C(=O)NCc1ccc(F)cc1	9	-4	-6	0	1	nt
COc1ccc(OC)c(-c2cc(C3CCN(c4cc(Cl)nc(N)n4)CC3)[nH]n2)c1	6	-27	21	4	1	73*
O=C(COc1cccc2ccccc12)N1c2ccccc2CCc2ccccc21	13	5	12	3	1	74*
Cc1cccc(C(=O)NNC(=O)c2ccc(NS(=O)(=O)c3cccs3)cc2)c1C	-3	6	-13	-5	-2	nt
Cc1cc(/C=C2\SC(=S)N(Cc3ccco3)C2=O)c(C)n1-c1cccnc1	-26	nt	nt	nt	nt	50
CCc1ccc2nc(NC(=O)C3CSC4(C)CCC(=O)N34)sc2c1 (centres undefined)	-19	-45	-35	1	4	nt
COc1ccc(CNC(=O)c2cc3c(C)nc4ccccc4c3o2)c(OC)c1	57*	14	43	0	7	nt
CCOc1ccc(C(C)=O)cc1COC(=O)c1ccccc1C(=O)N(C)Cc1ccccc1	22	-7	3	-2	1	nt
O=C(CSC(=S)N1CCCC1)N1CCN(S(=O)(=O)c2ccccc2F)CC1	-5	7	8	-3	3	nt
CC(=O)Nc1nc(S(=O)(=O)c2ccc(C)cc2)c(Cl)s1	-1	-1	6	0	-2	42
CCn1ncc(NC(=S)Nc2ccc3c(c2)OCO3)c1C(N)=O	-10	-3	-18	2	-2	33
COc1ccc(-c2cn[nH]c2-c2ccc(OCc3ccc([N+](=O)[O-])cc3)cc2O)cc1	-4	-7	18	-3	-2	91*
Cc1ccc(C(=O)Nc2ccc(N3CCN(C)CC3)cc2)c(Cl)c1	-40	-90	-103	0	5	nt
N#Cc1c(NC(=O)CSc2nnnn2C2CCCC2)sc2c1CCCC2	6	-3	-20	3	-1	82*
